Experimental data reported in ChEMBL document CHEMBL1157752, “Lessons learned from herbal medicinal products: the example of St. John's Wort (perpendicular)” (J Nat Prod, 2010).

How the values were obtained:
[1] = target: Cytochrome P450 3A4 (Homo sapiens, UniProt P08684)
[2] = target: Delta-type opioid receptor (Homo sapiens, UniProt P41143); assay: Binding affinity to delta opioid receptor
[3] = tested on: Rattus norvegicus; assay: Antidepressant activity in rat assessed as immobility time at 0.6 mg/kg, po by forced swimming test (reference value: 150.3 +/- 11.1 sec); type: functional
[4] = tested on: Rattus norvegicus; assay: Antidepressant activity in rat assessed as immobility time at 1.3 mg/kg, po by forced swimming test (reference value: 150.3 +/- 11.1 sec); type: functional
How it was run: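 Rats received single compounds by mouth in a Porsolt forced swimming test. The read-out was immobility time in seconds, compared with a saline control, with imipramine 20 mg/kg po as the reference antidepressant. Values are mean ± SEM, n = 10 per group.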

[5] = tested on: Rattus norvegicus; assay: Antidepressant activity in rat assessed as immobility time at 0.08 mg/kg, po by forced swimming test (reference value: 158.7 +/- 8.9 sec); type: functional
How it was run: (§1)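 Rat forced swimming test (Porsolt): test substances given orally, and immobility time in seconds is recorded as mean ± SEM. Imipramine serves as the reference antidepressant.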

[6] = tested on: Rattus norvegicus; assay: Antidepressant activity in rat assessed as immobility time at […], po by forced swimming test (reference value: 158.7 +/- 8.9 sec); type: functional
[7] = tested on: Rattus norvegicus; assay: Antidepressant activity in rat assessed as immobility time at 0.5 mg/kg, po by forced swimming test (reference value: 158.7 +/- 8.9 sec); type: functional
How it was run: as §1

[8] = target: D(3) dopamine receptor (Homo sapiens, UniProt P35462); assay: Binding affinity to dopamine D3 receptor
D(3) dopamine receptor, sequence (P35462 whole entry): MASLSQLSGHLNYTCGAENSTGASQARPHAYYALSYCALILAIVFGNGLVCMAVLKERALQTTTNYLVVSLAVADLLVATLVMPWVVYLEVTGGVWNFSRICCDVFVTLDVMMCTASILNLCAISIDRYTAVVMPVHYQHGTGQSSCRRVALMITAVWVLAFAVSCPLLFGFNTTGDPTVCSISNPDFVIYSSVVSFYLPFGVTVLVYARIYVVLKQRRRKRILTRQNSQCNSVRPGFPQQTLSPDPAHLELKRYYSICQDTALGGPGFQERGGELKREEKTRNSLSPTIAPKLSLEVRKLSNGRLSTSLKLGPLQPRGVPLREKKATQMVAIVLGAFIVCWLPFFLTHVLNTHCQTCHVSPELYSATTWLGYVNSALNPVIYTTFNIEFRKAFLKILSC

[9] = target: T1, Corticotropin-releasing factor receptor 1 (Homo sapiens, UniProt P34998); assay: Inhibition of CRF1 receptor
T1 sequence (P34998 whole entry): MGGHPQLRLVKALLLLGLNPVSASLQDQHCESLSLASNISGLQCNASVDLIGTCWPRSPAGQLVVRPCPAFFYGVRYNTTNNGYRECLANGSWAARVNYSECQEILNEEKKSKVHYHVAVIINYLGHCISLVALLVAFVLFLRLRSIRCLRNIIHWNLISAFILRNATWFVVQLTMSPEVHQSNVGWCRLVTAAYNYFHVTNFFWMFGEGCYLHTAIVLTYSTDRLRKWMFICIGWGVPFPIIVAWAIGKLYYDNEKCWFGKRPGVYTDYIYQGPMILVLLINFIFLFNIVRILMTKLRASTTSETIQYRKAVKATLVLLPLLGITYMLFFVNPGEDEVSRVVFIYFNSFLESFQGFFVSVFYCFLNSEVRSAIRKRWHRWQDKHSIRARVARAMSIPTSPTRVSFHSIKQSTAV

[10] = target: T1, Corticotropin-releasing factor receptor 1; assay: Inhibition of recombinant CRF1 receptor expressed in CHO cells assessed as inhibition of CRF-induced cAMP formation; type: functional, cell-based
[11] = tested on: Rattus norvegicus; assay: Reduction in corticotropin-releasing hormone mRNA expression in rat hyphalamic paraventricular nucleus at 0.2 mg/kg, po, qd for 8 weeks; type: functional; parameters: scale not given: the % may be the effect or the level left
[12] = tested on: Rattus norvegicus; assay: Reduction in %5HT1A receptor mRNA expression in rat hippocampus at 0.2 mg/kg, po, qd for 8 weeks; type: functional; parameters: scale not given: the % may be the effect or the level left
[13] = Plasma concentration in po dosed rat after 270 mins; type: ADME, organism-based
How it was run: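 Rats were fed the pure compound orally, and plasma concentration was followed over time, including the 270 min point. AUC was expressed relative to the compound given alone, set at 100%.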

[14] = Permeability across apical to basolateral side in human Caco-2 cells; type: ADME, cell-based; conditions: read-out: permeability
How it was run: (§2)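 Caco-2 colon adenocarcinoma cells were grown as monolayers in Transwell chambers, and compound was dosed to the apical or the basolateral side. Transport was measured apical to basolateral (absorption) and basolateral to apical (efflux). The result is given as apparent permeability in cm/s.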

[15] = Permeability across basolateral to apical side in human Caco-2 cells; type: ADME, cell-based; conditions: read-out: permeability
How it was run: as §2

[16] = tested on: Rattus norvegicus; assay: Antidepressant activity in rat assessed as immobility time at 0.6 mg/kg, po by forced swimming test (reference value: 169.6 +/- 19 sec); type: functional
How it was run: as §1

[17] = tested on: Rattus norvegicus; assay: Antidepressant activity in rat assessed as immobility time at 1.3 mg/kg, po by forced swimming test (reference value: 169.6 +/- 19 sec); type: functional
How it was run: as §1

[18] = tested on: Rattus norvegicus; assay: Antidepressant activity in rat assessed as immobility time at 2.6 mg/kg, po by forced swimming test (reference value: 169.6 +/- 19 sec); type: functional
How it was run: as §1

[19] = tested on: Rattus norvegicus; assay: Antidepressant activity in rat assessed as immobility time at 5.2 mg/kg, po by forced swimming test (reference value: 169.6 +/- 19 sec); type: functional
How it was run: as §1

[20] = tested on: Rattus norvegicus; assay: Antidepressant activity in rat assessed as immobility time at 7.6 mg/kg, po by forced swimming test (reference value: 169.6 +/- 19 sec); type: functional
How it was run: as §1

[21] = tested on: Rattus norvegicus; assay: Antidepressant activity in rat assessed as immobility time at 20 mg/kg, po by forced swimming test (reference value: 158.7 +/- 8.9 sec); type: functional
How it was run: as §1

[22] = tested on: Rattus norvegicus; assay: Antidepressant activity in rat assessed as immobility time at 20 mg/kg, po by forced swimming test (reference value: 169.6 +/- 19 sec); type: functional
How it was run: as §1

[23] = tested on: Rattus norvegicus; assay: Antidepressant activity in rat assessed as immobility time at 20 mg/kg, po by forced swimming test (reference value: 150.3 +/- 11.1 sec); type: functional
How it was run: as §1

[24] = tested on: Rattus norvegicus; assay: Antidepressant activity in rat assessed as immobility time at 20 mg/kg, po by forced swimming test (reference value: 138.6 +/- 12 sec); type: functional
[25] = target: T2, Alpha-2C adrenergic receptor (Homo sapiens, UniProt P18825); assay: Binding affinity to adrenergic alpha2c receptor
T2 sequence (P18825 whole entry): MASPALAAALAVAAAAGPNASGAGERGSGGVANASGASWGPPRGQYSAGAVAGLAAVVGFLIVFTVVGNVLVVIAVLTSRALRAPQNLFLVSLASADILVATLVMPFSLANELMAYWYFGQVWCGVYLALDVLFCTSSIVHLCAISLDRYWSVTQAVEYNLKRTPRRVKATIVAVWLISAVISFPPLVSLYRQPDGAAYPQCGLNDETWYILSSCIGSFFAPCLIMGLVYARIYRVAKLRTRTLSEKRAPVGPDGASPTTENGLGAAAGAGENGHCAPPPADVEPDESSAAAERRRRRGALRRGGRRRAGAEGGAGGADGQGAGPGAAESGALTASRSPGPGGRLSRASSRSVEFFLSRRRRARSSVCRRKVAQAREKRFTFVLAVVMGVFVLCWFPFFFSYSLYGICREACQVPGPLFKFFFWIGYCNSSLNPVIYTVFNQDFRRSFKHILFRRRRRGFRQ

[26] = target: T3, D(4) dopamine receptor (Homo sapiens, UniProt P21917); assay: Binding affinity to dopamine D4 receptor
T3 sequence (P21917 whole entry): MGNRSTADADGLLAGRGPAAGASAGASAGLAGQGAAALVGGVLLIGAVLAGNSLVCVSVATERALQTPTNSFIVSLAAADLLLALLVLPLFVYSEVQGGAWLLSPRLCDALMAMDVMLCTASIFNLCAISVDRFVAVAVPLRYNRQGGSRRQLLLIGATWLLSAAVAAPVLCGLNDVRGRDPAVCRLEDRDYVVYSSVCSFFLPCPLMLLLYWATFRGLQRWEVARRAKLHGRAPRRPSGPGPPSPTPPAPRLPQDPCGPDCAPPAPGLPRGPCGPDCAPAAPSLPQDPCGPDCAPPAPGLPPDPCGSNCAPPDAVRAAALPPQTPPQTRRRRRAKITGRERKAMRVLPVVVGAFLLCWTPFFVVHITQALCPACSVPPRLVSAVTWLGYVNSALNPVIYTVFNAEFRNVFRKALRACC

Cytochrome P450 3A4, sequence (P08684 whole entry): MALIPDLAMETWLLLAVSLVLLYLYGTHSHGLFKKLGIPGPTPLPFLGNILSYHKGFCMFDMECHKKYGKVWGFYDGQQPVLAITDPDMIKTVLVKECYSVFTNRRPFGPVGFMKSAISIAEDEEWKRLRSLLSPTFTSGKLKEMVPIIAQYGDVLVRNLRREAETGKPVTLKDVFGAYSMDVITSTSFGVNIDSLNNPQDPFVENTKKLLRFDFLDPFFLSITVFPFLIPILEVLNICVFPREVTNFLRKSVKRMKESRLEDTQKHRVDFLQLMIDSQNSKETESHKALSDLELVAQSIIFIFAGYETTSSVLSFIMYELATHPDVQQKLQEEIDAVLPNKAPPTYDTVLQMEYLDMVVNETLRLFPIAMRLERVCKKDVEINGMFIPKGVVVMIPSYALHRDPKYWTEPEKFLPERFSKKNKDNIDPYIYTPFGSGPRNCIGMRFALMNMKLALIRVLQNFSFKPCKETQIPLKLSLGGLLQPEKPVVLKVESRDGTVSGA
Delta-type opioid receptor, sequence (P41143 whole entry): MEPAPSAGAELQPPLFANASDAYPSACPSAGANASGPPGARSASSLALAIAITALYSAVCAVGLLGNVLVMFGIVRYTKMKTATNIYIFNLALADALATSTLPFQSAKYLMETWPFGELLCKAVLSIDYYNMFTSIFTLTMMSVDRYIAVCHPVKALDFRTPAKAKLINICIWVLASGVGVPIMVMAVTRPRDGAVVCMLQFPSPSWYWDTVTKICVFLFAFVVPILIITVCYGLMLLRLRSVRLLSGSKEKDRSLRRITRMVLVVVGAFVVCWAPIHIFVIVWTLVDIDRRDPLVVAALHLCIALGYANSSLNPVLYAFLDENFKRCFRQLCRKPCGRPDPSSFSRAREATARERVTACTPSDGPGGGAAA

`O=c1c(-c2c(O)cc(O)c3c(=O)cc(-c4ccc(O)cc4)oc23)c(-c2ccc(O)cc2)oc2cc(O)cc(O)c12` showed an IC50 [1] of 80 nM.
With `O=c1cc(-c2ccc(O)c(-c3c(O)cc(O)c4c(=O)cc(-c5ccc(O)cc5)oc34)c2)oc2cc(O)cc(O)c12` [AMENTOFLAVONE] the Ki [2] was 36.5 nM.
`C[C@@H]1O[C@@H](O[C@H]2C(=O)c3c(O)cc(O)cc3O[C@@H]2c2ccc(O)c(O)c2)[C@H](O)[C@H](O)[C@H]1O` [ASTILBIN] showed a Time [3] of 148.6 s and a Time [4] of 163.7 s.
`Cc1cc(O)c2c(=O)c3c(O)cc(O)c4c5c(O)cc(O)c6c(=O)c7c(O)cc(C)c8c1c2c(c34)c(c78)c65` [HYPERICIN] showed a Time [5] of 154.7 s, a Time [6] of 110.2 s and a Time [7] of 147.8 s. For the same compound, the Ki [8] was 34.5 nM, the IC50 [9] was 300 nM and the IC50 [10] was 300 nM. It also gave an Activity [11] of 16%, an Activity [12] of 11% and a concentration at 4.5 h [13] of 6 ng/mL. It also gave a Papp A→B [14] of 0.25 ×10⁻⁶ cm/s, a Papp B→A [15] of 12 ×10⁻⁶ cm/s and an IC50 [1] of 8700 nM.
In the case of `O=c1c(O[C@@H]2O[C@H](CO)[C@H](O)[C@H](O)[C@H]2O)c(-c2ccc(O)c(O)c2)oc2cc(O)cc(O)c12` [HYPEROSIDE], the Time [16] is reported as 101.2 s, the Time [17] is reported as 109.5 s and the Time [18] is reported as 133.7 s. For the same compound, the Time [19] was 149.2 s and the Time [20] was 158.8 s.
Work on `CN(C)CCCN1c2ccccc2CCc2ccccc21` [IMIPRAMINE] yielded a Time [21] of 97.1 s, a Time [22] of 95.4 s and a Time [23] of 86.1 s. For the same compound, the Time [24] was 77.5 s.
With `O=c1c(O[C@@H]2O[C@H](CO)[C@@H](O)[C@H](O)[C@H]2O)c(-c2ccc(O)c(O)c2)oc2cc(O)cc(O)c12` [ISOQUERCETIN] the Time [3] was 100.4 s.
`O=C(O)[C@H]1O[C@@H](Oc2c(-c3ccc(O)c(O)c3)oc3cc(O)cc(O)c3c2=O)[C@H](O)[C@@H](O)[C@@H]1O` [MIQUELIANIN] showed a Ki [25] of 4060 nM.
With `O=c1c(O)c(-c2ccc(O)c(O)c2)oc2cc(O)cc(O)c12` [QUERCETIN] the Ki [26] was 7850 nM.
`C[C@@H]1O[C@@H](Oc2c(-c3ccc(O)c(O)c3)oc3cc(O)cc(O)c3c2=O)[C@H](O)[C@H](O)[C@H]1O` [QUERCITRIN] showed a Time [3] of 149.9 s and a Time [4] of 162.3 s.
